High-throughput results from PubChem BioAssay.
In the library only some 3.9% were active in any assay of this set; here they are far more common.
AHR act: activators of human aryl hydrocarbon receptor; activation, % at 5 µM; P35869; AHR-responsive luciferase reporter cells, luminescence; 320,000 tested, 2.5% active; in the data active means activation above about 47%;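 further: 0% = vehicle wells and 100% = reference agonist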
ABCB6 inh MLPCN: blocks the human ABCB6 transporter. Q9NP58. K562-ABCB6 porphyrin accumulation, flow cytometry, 1 h; stronger effect = lower value. fluorescence ratio to DMSO, % at 10 µM. 360,000 tested, 0.19% active. AID 602162;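 active means fluorescence ratio to DMSO below 75%, the collection mean minus 3 SD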;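 further: signal is porphyrin accumulated inside mitochondria; 100% equals median channel fluorescence of DMSO control wells; lower ratio means ABCB6 inhibition with less porphyrin fluorescence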
SR-BI DiI-HDL act: activators of SR-BI mediated HDL lipid uptake. 320,000 tested, 0.096% active. AID 504775. CHO ldlA[mSR-BI] cells, DiI-HDL uptake fluorescence, 3 h; 100 = double the neutral-control signal. activation, % at 12.5 µM;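 active means mean replicate activation of at least 60% and every replicate at or above 60%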;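 further: 0% = median plate neutral-control signal and 100% = twice that signal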
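Test system: SR-BI-overexpressing, LDLR-lacking CHO cells; Also added: labelled HDL, 10 µg/mL; Measured by: bottom-read cell fluorescence after medium removal, ex 550/em 595 nm; Timing: 3 h uptake period with compound, 37 °C; Buffer or medium: F12, 0.5% BSA, 25 mM HEPES; Doses: single compound concentration, delivered by pin transfer.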
HIF activator: HIF pathway transcriptional activation; 300,000 tested, 0.32% active; activation, % at 7.5 µM (by protocol); U2OS HRE-luciferase reporter, luminescence; normalized: DMSO 0%, desferrioxamine 100%; AID 1910;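 active means mean activation of at least 10% of the iron chelator positive control signal, with at least half of replicates also reaching 10%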
SR-BI HDL uptake: inhibitors of mouse SR-BI mediated HDL lipid uptake | Q61009 | AID 488896 | inhibition, % at 12.5 µM | ldlA[mSR-BI] CHO cells, DiI-HDL uptake fluorescence, 3 h | 320,000 tested, 0.96% active;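 active means mean replicate inhibition of at least 70% and a set share of replicates each scoring 70 or more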;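 further: 0% = median of neutral control wells and 100% = median of positive control wells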
Target sequence (Q61009 whole entry, looked up): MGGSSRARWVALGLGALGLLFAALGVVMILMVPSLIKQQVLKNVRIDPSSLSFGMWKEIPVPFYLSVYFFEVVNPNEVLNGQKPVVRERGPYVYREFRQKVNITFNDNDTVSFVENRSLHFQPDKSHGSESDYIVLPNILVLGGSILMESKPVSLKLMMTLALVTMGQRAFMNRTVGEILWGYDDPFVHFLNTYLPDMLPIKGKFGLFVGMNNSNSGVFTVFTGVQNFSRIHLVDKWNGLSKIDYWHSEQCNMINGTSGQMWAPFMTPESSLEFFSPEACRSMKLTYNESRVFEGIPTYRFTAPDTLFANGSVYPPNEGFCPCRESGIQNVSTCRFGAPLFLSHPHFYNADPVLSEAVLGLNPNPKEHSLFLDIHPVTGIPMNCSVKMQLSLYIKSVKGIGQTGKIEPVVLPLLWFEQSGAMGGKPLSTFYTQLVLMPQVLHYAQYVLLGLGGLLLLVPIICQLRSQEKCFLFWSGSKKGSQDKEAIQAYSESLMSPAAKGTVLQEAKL
GAA850 FXN act: increases GAA850 frataxin promoter reporter activity | HEK293 lucGAA850 FXN promoter luciferase reporter, 24 h; percent of 10 µM SAHA response | activation, % at 6 µM | AID 540364 | 360,000 tested, 0.56% active;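 active means activation above the average of all compounds screened plus 3 SD, cutoff fixed separately per campaign, cut at about 7.5% in these data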;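 further: 0% = DMSO wells and 100% = 10 µM SAHA wells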
* marks the source's active call; other numbers are inactive results; / = no result shown.

SMILES	AHR act	ABCB6 inh MLPCN	SR-BI DiI-HDL act	HIF activator	SR-BI HDL uptake	GAA850 FXN act
CC1(C)O[C@@H]1COc1c2ccoc2cc2oc(=O)ccc12	70*	94	0	2	0	0
C1=C(c2ccccc2)CCN(c2nc3ccccc3n3cnnc23)C1	79*	89	-12	1	12	1
CCn1c(CC(=O)Nc2ccccc2OC)nnc1SCC(=O)Nc1ccccc1F	2	103	6	0	-6	0
CCOc1cc(NC(=S)Nc2ccccc2OC)c(OCC)cc1NC(=O)c1ccccc1C	1	98	-87	0	87*	-2
Cc1ccc(S(=O)(=O)N2CCN(C(=O)C3CCN(c4ncnc5sc(C)c(C)c45)CC3)CC2)c(C)c1	/	64*	-42	/	42	0
COc1cc2c(cc1NC(=O)C(C)OC(=O)C1CC(=O)N(Cc3ccco3)C1)oc1ccccc12 (configuration not stated)	54*	99	-70	2	70	4
N#CC1=C(N)Oc2c(ccc3ccccc23)C1c1ccsc1 (configuration not stated)	59*	102	-35	3	35	2
C[C@]12C=CC(=O)C=C1CC[C@@H]1C2=CC[C@]2(C)[C@@H](C(=O)CN3CCN(c4cc(N5CCCC5)nc(N5CCCC5)n4)CC3)CC[C@@H]12	3	108	-39	0	39	-1
Cn1c(N)c(C#N)c(C#N)c1-c1ccccc1	1	107	-16	/	16	2
CCOC(=O)COn1c2c(c3c4no[n+]([O-])c4ccc31)CCCC2	2	104	6	0	-6	0
CN(C)/N=C/c1ccc(OC(=O)c2cccc([N+](=O)[O-])c2)cc1	3	98	21	0	-21	-1
O=C(Nc1ccc(Cl)c(Cl)c1)NC1CCS(=O)(=O)C1 (configuration not stated)	4	83	/	0	/	2
c1ccc(-c2ccccc2OCCCCn2ccnc2)cc1	46	96	11	-1	-11	0
O=c1[nH]c(CSc2ncccn2)nc2c1cnn2-c1ccccc1	119*	99	11	0	-11	1
COc1ccc(CCN2C(=O)C(Oc3ccccc3C)C2c2ccc3c(c2)OCO3)cc1OC (configuration not stated)	2	123	8	0	-8	1
O=C(O)c1cn(Cc2ccccc2)c2ccccc2c1=O	4	108	-8	0	8	-2
COc1ccccc1CNC(=O)c1ccc(C)s1	12	98	-15	1	15	0
O=C(COC(=O)C1CC(=O)N(c2ccc3c(c2)OCCO3)C1)NC1CCCc2ccccc21 (configuration not stated)	1	98	42	-1	-42	-7
CN(C)c1ccc(N=Cc2nc(-c3ccccc3)oc2OC(=O)c2ccccc2)cc1	49*	95	10	2	-10	4
CC(C)Oc1ccccc1/C=N/Nc1ccccc1[N+](=O)[O-]	55*	96	-56	0	56	2
COc1ccc(NC(=O)Nc2ccc(Br)cn2)cc1	-6	100	-14	40*	14	4
COC(=O)CCCC1=CC2=CC(=O)C(C)(OC(=O)c3cccs3)C(=O)C2=CN1Cc1ccccc1 (configuration not stated)	-1	93	10	0	-10	0
CC(=O)c1c(C)[nH]c(C(=O)CSc2nc3ccc(C)cc3[nH]2)c1C	70*	106	-58	0	58	-1
NNC(=O)CS(=O)(=O)c1ccc(Cl)cc1	0	101	4	0	-4	0
CCNC(=O)N(C)C[C@H]1N[C@@](C)(C(=O)OC)[C@H]2C(=O)N(Cc3ccccc3)C(=O)[C@@H]12	-2	104	0	/	0	-1
SMILES	AHR act	ABCB6 inh MLPCN	SR-BI DiI-HDL act	HIF activator	SR-BI HDL uptake	GAA850 FXN act
O=C(N/N=C/c1cc(Cl)ccc1O)C(=O)Nc1ccccc1OC(F)(F)C(F)F	3	92	-119	/	119*	-5
COc1ccc(C(=O)Nc2cc(C)nn2-c2nc3ccccc3[nH]2)c(OC)c1	36	90	-75	0	75*	0
Cc1c(Cl)cccc1NC(=O)CNc1cccc(C(F)(F)F)c1	1	93	4	1	-4	-2
[N-]=[N+]=NC[C@H](Cc1ccccc1)N1CC[C@@H](OCc2ccccc2)CCC1=O	0	89	19	-1	-19	1
COc1ccc(Nc2nc(-c3ccccc3)nc3ccccc23)c(OC)c1	28	91	-76	0	76*	2
N#Cc1cc(-c2ccccc2)nn1-c1ccccc1	68*	106	-22	2	22	3
CC1(C(=O)NS(=O)(=O)c2ccc(C#N)cc2)CCN1C(=O)Cc1ccsc1 (configuration not stated)	/	99	/	/	/	2
O=S(=O)(NCc1cc(-c2ccccc2)no1)c1ccccc1Cl	4	99	22	0	-22	0
CC1(C(=O)NS(=O)(=O)c2ccc3c(c2)CCO3)CCN1C(=O)CCc1ccc(Cl)cc1Cl (configuration not stated)	/	81	/	/	/	1
Cc1ccc(Cl)cc1NC(=S)NCc1cccn1C	7	73*	-16	0	16	0
CCN(C(=O)c1cn(C)c(=O)c2cc(OC)c(OC)cc12)c1cc(OC)ccc1OC	5	97	67*	-2	-67	-2
O=C(Nc1cccc(Cl)c1)c1csc(-c2ccccc2)n1	93*	96	2	1	-2	3
COc1ccc(Cl)cc1NC(=O)CN(C)CC(=O)NCc1ccc(F)cc1	9	96	-37	/	37	-2
O=C(Cn1cc(C(F)(F)F)ccc1=O)N/N=C/c1cccc(Cl)c1	3	87	-2	0	2	2
COc1ccc(Cl)cc1NC(=O)C1CCN(C(=O)C2CC(=O)N(c3ccc(C)cc3)C2)CC1 (configuration not stated)	0	94	-89	0	89*	1
COc1ccc(N)c2c1C(=O)c1ccccc1C2=O	2	98	-18	2	18	5
Cc1cccc(NC(=O)c2ccc3c(c2)OCCO3)c1C	-2	97	/	5	/	5
N#CC(C(=O)NC1CC1)c1nc2ccccc2nc1N1CCN(C/C=C/c2ccccc2)CC1 (configuration not stated)	-2	128	9	0	-9	-3
Cc1nn(-c2ccccc2)c(N2CCCC2)c1/C=N/Nc1ccc(S(N)(=O)=O)cc1[N+](=O)[O-]	43	95	-80	-27	80*	7
c1ccc(Cc2nnc3sc(-c4ccc5c(c4)OCO5)nn23)cc1	10	98	46	0	-46	-2
COc1ccc(C(=O)Nc2nc(-c3cccs3)c(NC(C)=O)s2)cc1	20	91	-28	0	28	0
CC1CCCCN1CCCNC(=O)c1nn(C)c2c1CSc1ccccc1-2 (configuration not stated)	8	105	-22	0	22	3
